{"source": "ChEMBL document CHEMBL3132746", "about": "“Development of CBAP-BPyne, a probe for γ-secretase and presenilinase” (Medchemcomm, 2014)", "key": {"[1]": {"molecular_target": "Presenilin-1 (Homo sapiens) (UniProt P49768)", "assay": "Binding affinity to PS1-NTF in human HeLa cell membrane by photolabelling assay", "format": "cell membranes", "how_it_was_run": "(§1)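 Photolabelling: 600 µg HeLa cell membrane diluted in PBS, preincubated with 2 µM CBAP or vehicle for 15 min at 37 °C. Then 20 nM probe for 1 h at 37 °C and UV irradiation (350 nm) for 45 min. Membranes pelleted and clicked to biotin azide (1 h, RT). Streptavidin pull-down overnight at 4 °C, biotin elution, Western blot with the relevant subunit antibody.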"}, "Gamma-secretase [2]": {"molecular_target": "Gamma-secretase", "assay": "Inhibition of gamma-secretase (unknown origin) expressed in CHO cells transfected with APP assessed as amyloid-beta42 production by cell based assay", "parameters": "species or system Homo sapiens"}, "[3]": {"molecular_target": "Presenilin-1 (Homo sapiens) (UniProt P49768)", "assay": "Inhibition of PS1 PSase activity in human HeLa cells assessed as accumulation of full length protein at 1 to 10 uM after 4 days by Western blot analysis", "format": "cell-based", "how_it_was_run": "(§2)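 HeLa cells treated 4 days at 1, 3 or 10 µM, with DMSO vehicle as control. Lysis in RIPA buffer; 15 µg lysate run on 12% Bis-Tris gel in MES buffer. Western blot with anti PS1-NTF antibody, scoring full-length PS1 and PS1-NTF bands.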"}, "Gamma-secretase [4]": {"molecular_target": "Gamma-secretase", "assay": "Inhibition of gamma-secretase (unknown origin) using APP substrate assessed as amyloid-beta40 production", "format": "protein-complex assay, Homo sapiens"}, "Gamma-secretase [5]": {"molecular_target": "Gamma-secretase", "assay": "Inhibition of gamma-secretase (unknown origin) using Notch1 substrate assessed as Notch1-NICD production", "format": "protein-complex assay, Homo sapiens"}, "[6]": {"molecular_target": "Gamma-secretase subunit PEN-2 (Homo sapiens) (UniProt Q9NZ42)", "sequence (Q9NZ42 whole entry)": "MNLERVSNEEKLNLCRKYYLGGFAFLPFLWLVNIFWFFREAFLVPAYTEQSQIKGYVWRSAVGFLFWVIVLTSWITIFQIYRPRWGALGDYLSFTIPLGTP", "assay": "Binding affinity to Pen-2 in human HeLa cell membrane by photolabelling assay", "format": "cell membranes", "how_it_was_run": "as §1"}, "HeLa [7]": {"system": "HeLa", "assay": "Binding affinity to Aph-1 in human HeLa cell membrane by photolabelling assay", "format": "cell membranes", "how_it_was_run": "as §1"}, "Nicastrin (Homo sapiens)": {"molecular_target": "Nicastrin (Homo sapiens) (UniProt Q92542)", "sequence (Q92542 whole entry)": "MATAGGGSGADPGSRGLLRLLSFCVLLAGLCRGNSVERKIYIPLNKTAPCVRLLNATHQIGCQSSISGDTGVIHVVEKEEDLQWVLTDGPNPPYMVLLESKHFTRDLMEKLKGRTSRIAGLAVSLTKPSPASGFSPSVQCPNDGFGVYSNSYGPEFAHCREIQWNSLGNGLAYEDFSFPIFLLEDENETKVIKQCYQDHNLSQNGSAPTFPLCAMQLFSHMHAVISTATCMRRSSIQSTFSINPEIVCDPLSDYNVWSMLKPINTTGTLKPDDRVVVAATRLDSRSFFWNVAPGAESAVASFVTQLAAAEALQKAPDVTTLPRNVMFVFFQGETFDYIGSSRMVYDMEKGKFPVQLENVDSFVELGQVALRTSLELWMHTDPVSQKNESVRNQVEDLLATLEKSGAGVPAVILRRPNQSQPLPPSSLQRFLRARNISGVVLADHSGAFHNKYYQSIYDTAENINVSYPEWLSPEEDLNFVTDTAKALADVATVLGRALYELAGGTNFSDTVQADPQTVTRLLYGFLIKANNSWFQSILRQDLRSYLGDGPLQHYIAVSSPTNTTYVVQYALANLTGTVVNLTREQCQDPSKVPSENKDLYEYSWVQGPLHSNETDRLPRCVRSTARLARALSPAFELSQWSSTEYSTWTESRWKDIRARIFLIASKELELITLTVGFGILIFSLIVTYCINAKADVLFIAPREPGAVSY", "assay": "Binding affinity to nicastrin in human HeLa cell membrane by photolabelling assay", "format": "cell membranes", "how_it_was_run": "as §1"}, "[8]": {"molecular_target": "Presenilin-1 (Homo sapiens) (UniProt P49768)", "assay": "Binding affinity to PS1-CTF in human HeLa cell membrane by photolabelling assay", "format": "cell membranes", "how_it_was_run": "as §1"}, "HeLa [9]": {"system": "HeLa", "assay": "Binding affinity to Signal peptide peptidase in human HeLa cell membrane by photolabelling assay", "format": "cell membranes", "how_it_was_run": "as §1"}, "[10]": {"molecular_target": "Presenilin-1 (Homo sapiens) (UniProt P49768)", "assay": "Inhibition of PS1 PSase activity in human HeLa cells assessed as complete depletion of PS1-NTF protein at 1 to 10 uM after 4 days by Western blot analysis relative to control", "format": "cell-based", "how_it_was_run": "as §2"}}, "note": "Activity calls are given as the source filed them. No cut-off for these calls is given here."}
{"smiles": "C#CCOc1ccc(C(=O)c2ccc(C(=O)N[C@@H](Cc3ccccc3)[C@H](O)C[C@@H](Cc3ccccc3)C(=O)N[C@@H](C)C(=O)N[C@@H]3N=C(C4CCCCC4)c4ccccc4NC3=O)cc2)cc1", "values": [{"measurement": "Activity", "setting": "[1]", "value": "Active"}, {"measurement": "IC50", "setting": "Gamma-secretase [2]", "value": 20, "unit": "nM"}, {"measurement": "inhibition", "setting": "[3]", "value": "Active"}, {"measurement": "IC50", "setting": "Gamma-secretase [4]", "value": 0.91, "unit": "nM"}, {"measurement": "IC50", "setting": "Gamma-secretase [5]", "value": 1, "unit": "nM"}, {"measurement": "Activity", "setting": "[6]", "value": "inactive"}, {"measurement": "Activity", "setting": "HeLa [7]", "value": "inactive"}, {"measurement": "Activity", "setting": "Nicastrin (Homo sapiens)", "value": "inactive"}, {"measurement": "Activity", "setting": "[8]", "value": "inactive"}, {"measurement": "Activity", "setting": "HeLa [9]", "value": "Active"}]}
{"smiles": "C[C@H](NC(=O)[C@H](Cc1ccccc1)C[C@@H](O)[C@H](Cc1ccccc1)NC(=O)OC(C)(C)C)C(=O)N[C@@H]1N=C(C2CCCCC2)c2ccccc2NC1=O", "values": [{"measurement": "Activity", "setting": "[1]", "value": "Active"}, {"measurement": "IC50", "setting": "Gamma-secretase [2]", "value": 28, "unit": "nM"}, {"measurement": "inhibition", "setting": "[10]", "value": "Active"}, {"measurement": "inhibition", "setting": "[3]", "value": "Active"}, {"measurement": "IC50", "setting": "Gamma-secretase [4]", "value": 0.7, "unit": "nM"}, {"measurement": "IC50", "setting": "Gamma-secretase [5]", "value": 0.56, "unit": "nM"}, {"measurement": "Activity", "setting": "[6]", "value": "inactive"}, {"measurement": "Activity", "setting": "HeLa [7]", "value": "inactive"}, {"measurement": "Activity", "setting": "Nicastrin (Homo sapiens)", "value": "inactive"}, {"measurement": "Activity", "setting": "[8]", "value": "inactive"}, {"measurement": "Activity", "setting": "HeLa [9]", "value": "Active"}]}
{"smiles": "CC(C)C[C@H](NC(=O)[C@H](Cc1ccccc1)C[C@@H](O)[C@H](Cc1ccccc1)NC(=O)OC(C)(C)C)C(=O)N[C@@H](Cc1ccccc1)C(N)=O", "values": [{"measurement": "inhibition", "setting": "[3]", "value": "inactive"}]}
